# A selection: hits, their analogues and other compounds. The true share with any hit is near 3.8%.
# BB579 growth dn = growth inhibitors of yeast BB579 in restrictive medium, primary screen, yeast lifespan-shortening project, S. cerevisiae; OD615, 48 h; inhibition, % at 10 µM; 0.51% of 140,000 active;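 active means inhibition above a set limit, 3 SD over the mean compound inhibition, cut at about 44% in these data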
#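 Assay system: S. cerevisiae DeaD strain BB579 yeast. Medium: CSMM-D restrictive synthetic medium containing dextrose (glucose). Times: 4 h cell preincubation, 48 h compound exposure, 30 °C humidified. Signal: OD615 turbidity measurement. Benchmarks: positive control amphotericin B 10 µg/mL.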
# Yeast life ext = compounds extending yeast replicative lifespan, primary screen, S. cerevisiae, OD615 | S. cerevisiae growth with nicotinamide; deaD strain in restrictive glucose medium | inhibition of the nicotinamide effect, % at 10 µM | 0.68% of 130,000 active;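 active means inhibition above a set limit, placed 3 SD over the median of all compounds, cut at about 26% in these data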;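 further: 0% = nicotinamide-treated wells and 100% = cells grown without nicotinamide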
#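 assay system = DeaD-strain S. cerevisiae | buffer or medium = restrictive glucose medium | reagent = 1.5 mM nicotinamide | compound = 10 µM single point, 0.25% DMSO | incubation = 48 h compound exposure at 30 °C, humidified | signal = OD615 measurement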
# RAM inhibit = inhibitors of the yeast RAM network, primary screen, dse1pr::URA3 reporter, 5-FOA selection; S. cerevisiae dse1pr::URA3 reporter, 5-FOA growth OD615, 2 d; analog-sensitive cbk1-as2 kinase mutant strain; inhibition, % at 50 µM; 1.8% of 190,000 active; AID 868, 2007;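 active means inhibition above a set limit, 3 SD over mean compound inhibition, cut at about 8.4% in these data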;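 further: 0% = DMSO-only wells with no growth and 100% = 10 µM 1-NA-PP1 full growth; inhibition rescues growth on 5-FOA so higher OD means more RAM inhibition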
# sdo1 growth = growth rescue of sdo1-depleted yeast, primary screen, S. cerevisiae, bone marrow failure model; S. cerevisiae sdo1-depleted JHY4D growth rescue, OD600 30 h; hits give high values; pdr5 snq2 efflux-pump mutant strain; z-score at 10 µM; 0.21% of 140,000 active;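 active means z-score above 3 at both the 24 hr and the 30 hr optical density reads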;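 further: z-score against mean and SD of all compound wells on the same plate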
# Measles CPE = compounds protecting cells from measles virus cytopathic effect, primary screen, measles RdRp inhibitor project, single point, MLSMR library, absorbance; Measles virus-infected cells, CPE protection; protection (pct of control), % at 4 µM; 1.5% of 140,000 active; AID 841, 2007; in the data active means protection mostly above about 24%, no sharp cut-off; inactive means mostly below about 26%
# * = called active by the depositor; . = no result given; [ ] = dose if it differs, or a comment.
SMILES,BB579 growth dn,Yeast life ext,RAM inhibit,sdo1 growth,Measles CPE
COc1ccc([N+](=O)[O-])cc1NC(=O)C(C)c1ccccc1 (centres undefined),-12,-2,1,-0.6,29
O=C1CC(=O)C(n2cncn2)C(c2ccc(Cl)cc2Cl)C1 (centres undefined),-52,-11,2,1.4,22*
O=P(COCCOCCOCCOCP(=O)(c1ccccc1)c1ccccc1)(c1ccccc1)c1ccccc1,.,.,1,.,.
COc1ccc(CCNC(=O)CN2CCC(C)CC2)cc1OC,-20,14,3,0.26,32*
CCOC(=O)c1c(NC(=O)C(C)Sc2cccc[n+]2[O-])sc2c1CCN(Cc1ccccc1)C2 (centres undefined),91*,5,0,0.97,8
c1ccc(-c2ccc(OCCCn3cncn3)cc2)cc1,80*,-18,-1,-2.5,11
O=C(CCc1ccccc1)Nc1ccc(NC(=O)c2ccco2)cc1,-20,-6,1,0.27,0
Cc1c(NC(=O)CSc2nc3c(cnn3-c3ccccc3)c(=O)[nH]2)c(=O)n(-c2ccccc2)n1C,-28,5,11*,1.2,7
CCOC(=O)c1cc2sc(C)cc2n1CC(=O)N(CC)CC,-5,-15,0,0.7,18
CSc1ccc(/C=N/n2c(Cc3ccc(Br)cc3)n[nH]c2=S)cc1,.,.,10.0*,.,.
Cc1ccc(-n2nnc3c(=O)n(CC(=O)N4CCCC4)cnc32)cc1,-41,-13,0,0.09,10
CCn1c(=O)c2ccccc2n2c(SCC(=O)N3CCCc4ccccc43)nnc12,-40,39*,-1,-0.19[8.4 µM],7
CCCOc1ccc(C(C)=O)cc1CSCCC#N,-11,-5,1,-0.32,40*
CC(=O)NC(CCS(C)(=O)=O)C(=O)Nc1cccc(C)c1 (centres undefined),30,-8,3,0.35,2
CCOc1nc(C#N)nc(N2CCCCC2)n1,-36,24,2,0.9,36*
Cc1nn(-c2ccccc2)c(Cl)c1/C=C1\C(=O)N(C)C(=S)N1C,.,.,2,.,.
CC(C)(C)NC(=O)c1ccc2nccnc2c1,-36,-16,1,0.57,52*
CCc1c(C)nc(SCC(=O)Nc2c(C)n(C)n(-c3ccccc3)c2=O)[nH]c1=O,9,-20,0,0.59,16
O=C(OCC(=O)c1c[nH]c2ccccc12)c1ccc([N+](=O)[O-])s1,.,.,1,.,.
Cc1cccc(OCCNC(=O)c2cccc(Oc3ccc(C(F)(F)F)cc3[N+](=O)[O-])c2)c1,-8,2,9.0*,-0.68,3
COc1ccc([N+](=O)[O-])cc1NC(=S)NC(NC(=O)C(c1ccccc1)c1ccccc1)C(Cl)(Cl)Cl (centres undefined),-53,-8,2,-0.05,77*
Cc1ccc(C)c2c3c([nH]c12)-c1nonc1CC3,-13,-24,1,-0.27,74*
CCOC(=O)C1CCN(c2c([N+](=O)[O-])c(C(Cl)Cl)nn2-c2ccccc2)CC1,-17,2,8,0.67,10
O=C(COc1ccccc1)NCC1CCCO1 (centres undefined),-2,.,-1,1.1,4
O=C(NCc1cccnc1)c1cccs1,.,.,1,.,.
SMILES,BB579 growth dn,Yeast life ext,RAM inhibit,sdo1 growth,Measles CPE
COc1ccc(/C=C/C(=O)NCCn2c(C)cc3ccccc32)cc1OC,-1,-5,6,0.98,2
c1ccc(SSc2ccccc2)cc1,3,28*,1,0.14,77
O=C(CC(c1ccccc1)c1ccco1)Nc1nccs1 (centres undefined),-29,-2,6,-0.32,25*
CCOC(=O)c1c(C)[nH]c(C)c1C(=O)COC(=O)c1ccc(S(=O)(=O)N(CC)CC)cc1,-38,-13,8.7*,-0.21,51*
O=C(Nc1nc(-c2ccccn2)cs1)c1ccc(Br)s1,99*,-29,-2,-2.2,3
O=C(c1ccc(Cl)cc1)N1CCCCC(Sc2nnc(-c3ccc4c(c3)OCO4)o2)C1=O (centres undefined),-21,-2,1,-0.48,39*
Cn1ncc(Br)c1C(=O)OCC(=O)Nc1nc(-c2ccccc2)cs1,5,.,4,-0.93,35*
COc1ccc(CCNC(=O)CN2CCCc3ccccc32)cc1OC,-47,-10,2,0.57,45*
CN(C)C(=O)CCSc1nnc(-c2ccco2)o1,.,.,1,.,.
C=CCn1c(SC(C)CC)nc(O)cc1=O (centres undefined),9,3,1,-1.1,3

# Screens deposited in PubChem by several laboratories.
